Converted amounts (≈) assume the structure as drawn. The source made the active and inactive calls. The calls are words filed in the database; no cut-off is given here.
Columns and labels:
[1] = target: Dual specificity mitogen-activated protein kinase kinase; MEK1/2 (Homo sapiens, UniProt P36507+Q02750); assay: Inhibition of MEK in human A375 cells assessed as inhibition of ERK phosphorylation; assay type: cell-based
[2] = Volume of distribution at steady state in rat at 0.5 mg/kg, iv; assay type: ADME, organism-based; details: in vivo, read-out: Vdss
In short: (§1)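 Rats dosed IV at 0.5 mg/kg as solution in PEG400:H2O (60:40 v/v).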

[3] = target: Voltage-gated inwardly rectifying potassium channel KCNH2 (Homo sapiens, UniProt Q12809); assay: Inhibition of human ERG
[4] = Cmax in mouse xenografted with human A375SM cells at 25 mg/kg, po bid measured on day 20; assay type: ADME, organism-based; design: dose 25 mg/kg, route oral; details: in vivo
In short: (§2)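 Mice bearing A375SM xenografts dosed orally in PEG300:H2O (50:50 v/v) at 25 or 50 mg/kg BID or 100 mg/kg QD for 20 days, vehicle arm for comparison; tumor volume followed versus vehicle. Plasma exposure (AUC, Cmax, Tmax) measured on day 20.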

[5] = tested on: CHL-1; assay: Antiproliferative activity against human CHL-1 cells measured after 96 hrs by Cell Titer-Glo assay; assay type: functional, cell-based; details: CHL-1, 96 h
In short: (§3)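 Cells in DMEM/10 mM HEPES/10% FBS added after compound, incubated 96 h at 37 °C, 5% CO2; equilibrated 15 min at room temperature, viability by CellTiter-Glo luminescence. IC50 from 10-point, 3-fold titration curves.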

[6] = organism: Homo sapiens; assay: Selectivity ratio, ratio of IC50 for recombinant human GST-tagged ERK2 expressed in Escherichia coli to IC50 for MELK (unknown origin)
In short: (§4)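 Part of a counter-screen panel of 101 kinases. Fold selectivity is each kinase's IC50 relative to the IC50 from the Invitrogen ERK2 assay.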

[7] = Plasma clearance in rat at 0.5 mg/kg, iv; assay type: ADME, organism-based; in short: as §1
[8] = Solubility in human FaSSIF at pH 6.5; assay type: physicochemical
In short: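 Solubility measured in human fasted-state simulated intestinal fluid at pH 6.5.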

[9] = Cmax in mouse xenografted with human A375SM cells at 50 mg/kg, po bid measured on day 20; assay type: ADME, organism-based; design: dose 50 mg/kg, route oral; details: in vivo; in short: as §2
[10] = Plasma concentration in mouse xenografted with human A375SM cells at 100 mg/kg, po administered qd for 20 days measured after 6 hrs of final dose; assay type: ADME, organism-based
In short: (§5)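 A375SM xenograft mice given 100 mg/kg QD orally in PEG300:H2O (50:50 v/v) for 20 days; after final dose on day 20, blood taken at several time points from this arm and vehicle arm for compound exposure and pRSK and pERK levels.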

[11] = Plasma concentration in mouse xenografted with human A375SM cells at 100 mg/kg, po administered qd for 20 days measured after 2 hrs of final dose; assay type: ADME, organism-based; in short: as §5
[12] = organism: Homo sapiens; assay: Selectivity ratio, ratio of IC50 for recombinant human GST-tagged ERK2 expressed in Escherichia coli to IC50 for FLT4 (unknown origin); in short: as §4
[13] = tested on: A375-SM; assay: Antitumor activity against human A375SM cells xenografted in mouse assessed as tumor regression at 100 mg/kg, po administered qd for 20 days measured after final dosage relative to vehicle treated control; assay type: functional; in short: as §2
[14] = Protein binding in rat plasma; assay type: ADME, cell-free; details: read-out: PPB (converted)
[15] = tested on: A375-SM; assay: Antitumor activity against human A375SM cells xenografted in mouse assessed as tumor regression at 50 mg/kg, po administered bid for 20 days measured after final dosage relative to vehicle treated control; assay type: functional; in short: as §2
[16] = target: Cytochrome P450 3A4 (Homo sapiens, UniProt P08684); assay: Inhibition of CYP3A4 (unknown origin); assay type: ADME
[17] = Cmax in mouse xenografted with human A375SM cells at 100 mg/kg, po qd measured on day 20; assay type: ADME, organism-based; design: dose 100 mg/kg, route oral; details: in vivo; in short: as §2
[18] = Plasma concentration in mouse xenografted with human A375SM cells at 100 mg/kg, po administered qd for 20 days measured after 12 hrs of final dose; assay type: ADME, organism-based; in short: as §5
[19] = organism: Homo sapiens; assay: Selectivity ratio, ratio of IC50 for recombinant human GST-tagged ERK2 expressed in Escherichia coli to IC50 for PDGFRalpha V561D mutant (unknown origin); in short: as §4
[20] = Tmax in mouse xenografted with human A375SM cells at 25 mg/kg, po bid; assay type: ADME, organism-based; details: in vivo; in short: as §2
[21] = AUC in mouse xenografted with human A375SM cells at 25 mg/kg, po bid measured on day 20; assay type: ADME, organism-based; details: in vivo; in short: as §2
[22] = Oral bioavailability in rat at 1 mg/kg; assay type: ADME, organism-based; details: in vivo
In short: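 Rats dosed PO at 1 mg/kg as solution in PEG400:H2O (60:40 v/v).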

[23] = organism: Homo sapiens; assay: Selectivity ratio, ratio of IC50 for recombinant human GST-tagged ERK2 expressed in Escherichia coli to IC50 for MEK1 (unknown origin)
In short: (§6)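 Kinase counter-screen using a coupled format: the kinase's effect was read as activity of downstream ERK. Fold selectivity is the kinase IC50 relative to the IC50 from the Invitrogen ERK2 assay.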

[24] = AUC in mouse xenografted with human A375SM cells at 100 mg/kg, po qd measured on day 20; assay type: ADME, organism-based; details: in vivo; in short: as §2
[25] = Half life in rat at 0.5 mg/kg, iv; assay type: ADME, organism-based; details: in vivo; in short: as §1
[26] = tested on: Mus musculus; assay: In vivo inhibition of ERK in mouse xenografted with human A375SM cells assessed as inhibition RSK phosphorylation at 100 mg/kg, po administered qd for 20 days measured after 2 to 24 hrs post final dosage; assay type: functional, organism-based; in short: as §5
[27] = Dose normalized AUC in rat at 0.5 mg/kg, iv; assay type: ADME, organism-based; details: in vivo
[28] = Inhibition of ERK (unknown origin) assessed as inhibition of RSK phosphorylation; design: species or system Homo sapiens
[29] = tested on: A375-SM; assay: Antiproliferative activity against human A375SM cells harboring BRAF V600E mutant measured after 96 hrs by Cell Titer-Glo assay; assay type: functional, cell-based; in short: as §3
[30] = Inhibition of ERK in human A375SM cells harboring BRAF V600E mutant assessed as inhibition of RSK phosphorylation measured after 4 hrs by mesoscale electrochemiluminescent sandwich assay; assay type: cell-based; details: A375-SM
In short: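 A375SM (BRAF V600E melanoma) cells, 10,000 per well, treated 4 h; lysed 20 min at 4 °C in Tris/NaCl/EGTA/EDTA/Triton/NaF buffer with protease and phosphatase inhibitors. Lysate captured with biotin anti-RSK1 on streptavidin MSD plate, detected with SULFO-TAG anti-pRSK (pThr359/Ser363) overnight at 4 °C; electrochemiluminescence read. IC50 from 11-point titration.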

[31] = Plasma concentration in mouse xenografted with human A375SM cells at 100 mg/kg, po administered qd for 20 days measured after 8 hrs of final dose; assay type: ADME, organism-based; in short: as §5
[32] = organism: Homo sapiens; assay: Selectivity ratio, ratio of IC50 for recombinant human GST-tagged ERK2 expressed in Escherichia coli to IC50 for PDGFRalpha D842V mutant (unknown origin); in short: as §4
[33] = tested on: Mus musculus; assay: In vivo inhibition of MEK in mouse xenografted with human A375SM cells assessed as inhibition ERK phosphorylation at 100 mg/kg, po administered qd for 20 days measured after 2 to 24 hrs post final dosage; assay type: functional, organism-based; in short: as §5
[34] = AUC in mouse xenografted with human A375SM cells at 50 mg/kg, po bid measured on day 20; assay type: ADME, organism-based; details: in vivo; in short: as §2
[35] = Plasma concentration in mouse xenografted with human A375SM cells at 100 mg/kg, po administered qd for 20 days measured after 24 hrs of final dose; assay type: ADME, organism-based; in short: as §5
[36] = Tmax in mouse xenografted with human A375SM cells at 100 mg/kg, po qd; assay type: ADME, organism-based; details: in vivo; in short: as §2
[37] = Tmax in mouse xenografted with human A375SM cells at 50 mg/kg, po bid; assay type: ADME, organism-based; details: in vivo; in short: as §2
[38] = tested on: A375-SM; assay: Antitumor activity against human A375SM cells xenografted in mouse assessed as tumor regression compound administered orally for 20 days measured after final dosage relative to vehicle treated control; assay type: functional
[39] = target: Mitogen-activated protein kinase 1 (Homo sapiens, UniProt P28482); assay: Inhibition of human ERK2 preincubated for 15 mins followed by addition of IMAP peptide substrate and ATP measured after 60 mins by IMAP-FP assay
In short: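 Final: 0.5 nM hERK2, 900 nM unlabeled + 80 nM labeled peptide, 30 µM ATP; 60 min, quenched with IMAP beads in binding buffer with 24 mM NaCl, read by fluorescence polarization after 60 min.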

[40] = organism: Homo sapiens; assay: Selectivity ratio, ratio of IC50 for recombinant human GST-tagged ERK2 expressed in Escherichia coli to IC50 for ERK1 (unknown origin); in short: as §4
[41] = organism: Homo sapiens; assay: Selectivity ratio, ratio of IC50 for recombinant human GST-tagged ERK2 expressed in Escherichia coli to IC50 for MEK2 (unknown origin); in short: as §4
[42] = tested on: A375-SM; assay: Antitumor activity against human A375SM cells xenografted in mouse assessed as tumor growth inhibition at 25 mg/kg, po administered bid for 20 days measured after final dosage relative to vehicle treated control; assay type: functional; details: 480 h, read-out: TGI; in short: as §2
[43] = organism: Homo sapiens; assay: Selectivity ratio, ratio of IC50 for recombinant human GST-tagged ERK2 expressed in Escherichia coli to IC50 for BRAF (unknown origin); in short: as §6
[44] = target: Mitogen-activated protein kinase 1 (Mus musculus, UniProt P63085); assay: Inhibition of mouse ERK2 preincubated for 15 mins followed by addition of IMAP peptide substrate and ATP measured after 60 mins by IMAP-FP assay
[45] = Inhibition of ERK human A375 cells assessed as inhibition of RSK phosphorylation measured after 4 hrs by mesoscale electrochemiluminescent sandwich assay; details: A-375, 4 h

Chain of Mitogen-activated protein kinase 1 (Mus musculus, UniProt P63085) (P63085 whole entry): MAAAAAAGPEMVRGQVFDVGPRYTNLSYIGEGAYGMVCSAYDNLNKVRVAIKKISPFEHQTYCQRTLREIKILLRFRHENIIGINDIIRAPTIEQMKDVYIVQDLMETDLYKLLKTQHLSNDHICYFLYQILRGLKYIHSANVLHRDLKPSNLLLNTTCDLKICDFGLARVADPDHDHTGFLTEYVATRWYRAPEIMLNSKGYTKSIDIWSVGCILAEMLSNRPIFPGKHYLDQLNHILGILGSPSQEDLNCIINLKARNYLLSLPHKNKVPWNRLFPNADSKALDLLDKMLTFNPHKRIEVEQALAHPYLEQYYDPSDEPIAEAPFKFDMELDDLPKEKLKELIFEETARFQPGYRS
Chain of Mitogen-activated protein kinase 1 (Homo sapiens, UniProt P28482) (P28482 whole entry): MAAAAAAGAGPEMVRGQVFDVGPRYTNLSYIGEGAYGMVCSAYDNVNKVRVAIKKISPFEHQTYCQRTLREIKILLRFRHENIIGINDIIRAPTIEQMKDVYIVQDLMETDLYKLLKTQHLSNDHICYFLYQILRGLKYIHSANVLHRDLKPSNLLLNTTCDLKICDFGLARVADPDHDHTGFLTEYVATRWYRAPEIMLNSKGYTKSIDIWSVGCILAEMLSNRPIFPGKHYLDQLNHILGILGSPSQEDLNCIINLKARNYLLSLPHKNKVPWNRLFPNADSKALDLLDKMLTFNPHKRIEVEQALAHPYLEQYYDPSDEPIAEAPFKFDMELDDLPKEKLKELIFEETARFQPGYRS
Chain of Voltage-gated inwardly rectifying potassium channel KCNH2 (Q12809 whole entry): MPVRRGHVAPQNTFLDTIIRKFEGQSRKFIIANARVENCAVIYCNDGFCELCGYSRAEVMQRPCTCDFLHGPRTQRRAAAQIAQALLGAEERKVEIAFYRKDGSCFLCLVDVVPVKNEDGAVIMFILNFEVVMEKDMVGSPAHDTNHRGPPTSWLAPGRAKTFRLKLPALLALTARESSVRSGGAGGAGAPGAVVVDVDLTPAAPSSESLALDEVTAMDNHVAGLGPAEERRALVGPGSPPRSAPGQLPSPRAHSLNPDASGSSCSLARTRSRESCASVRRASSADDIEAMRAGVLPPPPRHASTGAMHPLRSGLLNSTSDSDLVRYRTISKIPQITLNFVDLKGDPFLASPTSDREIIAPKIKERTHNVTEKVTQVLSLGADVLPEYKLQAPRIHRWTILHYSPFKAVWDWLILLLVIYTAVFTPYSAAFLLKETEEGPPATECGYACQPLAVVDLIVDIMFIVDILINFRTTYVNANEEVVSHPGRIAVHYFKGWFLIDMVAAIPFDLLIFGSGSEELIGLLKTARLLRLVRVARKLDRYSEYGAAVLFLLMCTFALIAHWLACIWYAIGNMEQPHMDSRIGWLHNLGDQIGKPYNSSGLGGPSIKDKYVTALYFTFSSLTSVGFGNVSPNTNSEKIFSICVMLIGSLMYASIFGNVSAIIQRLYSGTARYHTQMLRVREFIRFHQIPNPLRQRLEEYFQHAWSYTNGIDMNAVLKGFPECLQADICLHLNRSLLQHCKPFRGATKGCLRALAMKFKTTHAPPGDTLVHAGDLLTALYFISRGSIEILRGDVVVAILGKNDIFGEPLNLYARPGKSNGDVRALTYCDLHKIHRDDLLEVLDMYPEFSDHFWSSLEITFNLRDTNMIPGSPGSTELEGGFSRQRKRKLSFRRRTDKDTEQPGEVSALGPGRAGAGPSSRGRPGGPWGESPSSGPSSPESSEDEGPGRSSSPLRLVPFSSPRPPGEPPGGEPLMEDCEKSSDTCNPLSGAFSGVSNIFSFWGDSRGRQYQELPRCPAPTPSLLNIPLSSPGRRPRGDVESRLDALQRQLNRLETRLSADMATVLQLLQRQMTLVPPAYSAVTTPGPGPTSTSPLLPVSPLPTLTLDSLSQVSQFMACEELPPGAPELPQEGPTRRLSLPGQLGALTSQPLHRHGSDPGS
Chain of Cytochrome P450 3A4 (P08684 whole entry): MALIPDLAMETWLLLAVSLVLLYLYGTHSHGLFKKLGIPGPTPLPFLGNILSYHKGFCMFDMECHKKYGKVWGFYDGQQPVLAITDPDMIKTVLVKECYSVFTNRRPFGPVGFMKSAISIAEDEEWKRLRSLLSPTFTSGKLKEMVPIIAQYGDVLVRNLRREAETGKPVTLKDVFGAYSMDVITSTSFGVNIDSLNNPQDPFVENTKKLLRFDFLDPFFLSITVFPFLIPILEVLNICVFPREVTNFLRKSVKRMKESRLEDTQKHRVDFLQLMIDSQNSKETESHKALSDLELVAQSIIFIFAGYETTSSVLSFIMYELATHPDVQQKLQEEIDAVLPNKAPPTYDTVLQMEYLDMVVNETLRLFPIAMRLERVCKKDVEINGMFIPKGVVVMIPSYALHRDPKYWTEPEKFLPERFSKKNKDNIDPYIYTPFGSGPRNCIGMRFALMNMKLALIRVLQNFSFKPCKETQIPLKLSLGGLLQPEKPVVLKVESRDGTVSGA

What does the source list for `Cc1cc(-c2n[nH]c3cc(NC(=O)N[C@H](C)c4ccccc4)ncc23)ccn1`?
IC50 [1]: > 10 µM; Vd [2]: 1.7 L/kg; IC50 [3]: > 20 µM; Cmax [4]: 12 µM; IC50 [5]: 1300 nM; Ratio IC50 [6]: < 100; clearance [7]: 35 mL/min/kg; solubility [8]: 18 µM (≈ 6.7 µg/mL); Cmax [9]: 23 µM; concentration at 6 h [10]: 5.2 µM; concentration at 2 h [11]: 20 µM; Ratio IC50 [12]: < 100; Activity [13]: 42%; fraction unbound [14]: 0.012; Activity [15]: 47%; IC50 [16]: 3.9 µM; Cmax [17]: 27 µM; concentration at 12 h [18]: 1600 nM; Ratio IC50 [19]: < 100; Tmax [20]: 11 h; AUC [21]: 95 µM·h; bioavailability [22]: 12%; Ratio IC50 [23]: < 100; AUC [24]: 320 µM·h; half-life [25]: 42 min; inhibition [26]: Active; AUC/dose [27]: 1.3 µM·h/mg/kg; IC50 [28]: 77 nM; IC50 [29]: 43 nM; IC50 [30]: 70 nM; concentration at 8 h [31]: 6.7 µM; Ratio IC50 [32]: < 100; inhibition [33]: inactive; AUC [34]: 240 µM·h; concentration at 24 h [35]: 100 nM; Tmax [36]: 4 h; Tmax [37]: 11 h; Activity [38]: Dose-dependent effect; IC50 [39]: 0.2 nM; Ratio IC50 [40]: < 100; Ratio IC50 [41]: < 100; inhibition in vivo at 25 mg/kg [42]: 82%; Ratio IC50 [43]: < 100

With `Cc1cc(-c2n[nH]c3cc(NC(=O)CCc4ccccc4)ncc23)ccn1` as the compound, how does the IC50 [44] read?
The IC50 was 420 nM.

For `Cc1cc(-c2n[nH]c3cc(NC(=O)N[C@@H](C)c4ccccc4)ncc23)ccn1`, which IC50 [45] is on record?
Its IC50 is 1800 nM.
